Data: PMC5909973 (ChemMedChem, 2017)

How the values were obtained:
[1] = molecular target: T1, human FPR2 (Homo sapiens, UniProt P25090); experiment: Ca2+ mobilization; assay type: cell-based; conditions: for Ca+2 mobilization FPR2-HL60 efficacy: normalized to 5 nM WKYMVM = 100%
T1 sequence (P25090 1-351): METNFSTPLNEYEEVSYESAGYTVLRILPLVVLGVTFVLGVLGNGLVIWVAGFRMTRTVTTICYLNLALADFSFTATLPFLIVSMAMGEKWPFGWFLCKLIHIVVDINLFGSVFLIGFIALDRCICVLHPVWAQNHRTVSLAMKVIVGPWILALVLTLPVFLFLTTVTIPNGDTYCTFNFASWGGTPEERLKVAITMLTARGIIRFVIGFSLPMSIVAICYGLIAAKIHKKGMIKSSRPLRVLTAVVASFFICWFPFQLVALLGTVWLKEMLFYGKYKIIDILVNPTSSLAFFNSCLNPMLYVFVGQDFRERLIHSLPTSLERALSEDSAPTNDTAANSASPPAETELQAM
Method in brief: (§1)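 FPR1- or FPR2-stably transfected HL-60 cells were kept in RPMI 1640 with 10% FCS and G418. Cells were loaded with Fluo-4 AM (1.25 µg/mL final) for 30 min at 37 °C in the dark, then put in HBSS with Ca²⁺/Mg²⁺ at 2×10⁵ cells/well. After test compound addition, fluorescence (ex 485/em 538 nm) was read every 5 s for 240 s at room temperature. Peak change over baseline was normalized to 5 nM fMLF (FPR1) or 5 nM WKYMVM (FPR2). Runs were in triplicate, with EC50 from nonlinear regression of 5–6 points.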

[2] = tested on: mouse microglial N9 cells; experiment: ROS production in LPS-stimulated N9 cells; assay type: cell-based; conditions: for reduction in cellular ROS level (dose dependence): N9 cells stimulated with LPS, 0.1 and 1 μM; for reduction in ROS production: N9 cells, 24 h co-incubation with LPS, compound 0.1 μM, p<0.05
Method in brief: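 N9 microglia seeded at 25,000 cells/well; after 3–4 h, LPS 300 ng/mL added alone or with test compound (0.1 or 1 μM), then 24 h at 37 °C. H2DCF-DA (10 μM final) added for 30 min, wells washed 3× in ice-cold PBS, read in saline at ex 480/em 520 nm. Increase over basal fluorescence; mean ± standard error, ≥3 biological replicates; one-way ANOVA with paired two-tailed t-tests, p<0.05.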

[3] = molecular target: T1, human FPR2; assay type: cell-based; conditions: for Ca+2 mobilization FPR2-HL60 max. inhibition: desensitization, pretreatment, then WKYMVM 5 nM
Method in brief: (§2)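 Fluo-4-loaded transfected HL-60 cells in HBSS⁺ were pretreated with DMSO vehicle or graded test compound concentrations while Ca²⁺ flux was monitored. The same wells were then challenged with 5 nM fMLF (FPR1 cells) or 5 nM WKYMVM (FPR2 cells). The second Ca²⁺ response (ex 485/em 538 nm, every 5 s for 240 s, room temperature) was taken as the measure of desensitization. Each compound was run in triplicate, with dose-response curves fitted by nonlinear regression.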

[4] = molecular target: T2, human FPR1 (Homo sapiens, UniProt P21462); experiment: Ca2+ mobilization; assay type: cell-based; conditions: for Ca+2 mobilization FPR1-HL60 efficacy: normalized to 5 nM fMLF = 100%
T2 sequence (P21462 1-350): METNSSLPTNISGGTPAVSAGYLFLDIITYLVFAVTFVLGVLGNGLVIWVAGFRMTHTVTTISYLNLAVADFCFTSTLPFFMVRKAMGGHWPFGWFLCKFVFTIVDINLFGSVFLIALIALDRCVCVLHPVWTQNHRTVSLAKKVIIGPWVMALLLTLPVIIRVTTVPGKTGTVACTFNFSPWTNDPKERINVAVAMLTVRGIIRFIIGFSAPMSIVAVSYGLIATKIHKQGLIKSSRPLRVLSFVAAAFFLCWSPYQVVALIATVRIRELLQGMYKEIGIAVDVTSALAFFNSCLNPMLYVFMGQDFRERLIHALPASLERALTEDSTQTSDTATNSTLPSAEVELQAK
Method in brief: as §1

[5] = ROS scavenging in cell-free non-enzymatic O2·−-generating system; conditions: concentrations up to 20 μM; data not shown
Method in brief: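 Superoxide generated non-enzymatically from phenazine methosulfate plus NADH in 0.05 M phosphate buffer, pH 7.5, with or without test compound. Detection by NBT reduction to monoformazan, followed at 560 nm and 25 °C on a plate spectrophotometer. The rate of absorbance change was taken as the read-out.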

[6] = tested on: N9 cells; experiment: MTT cytotoxicity assay in N9 cells; assay type: cell-based; conditions: Mus musculus, N9, 24 h, read-out: MTT EC50
Method in brief: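 Murine N9 microglia were grown in IMDM with 5% FBS and 2 mM glutamine at 37 °C in 5% CO₂, and seeded at 20,000 cells/well. Next day, test compound was added at 5–6 concentrations (10⁻⁸–10⁻⁴ M) in triplicate, with a DMSO vehicle control. After 24 h, MTT (0.5 mg/mL) was added for 3–4 h at 37 °C. Formazan was dissolved in DMSO/EtOH 1:1 and read at 570 and 630 nm. EC50 came from a nonlinear fit of percent absorbance change against log concentration.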

[7] = tested on: FPR2; conditions: FPR2 agonist WKYMVm; cited from earlier work
[8] = tested on: ear edema; conditions: cited from earlier work
[9] = tested on: FPR2; conditions: cited from earlier work
[10] = molecular target: FPR2; conditions: read-out: Ki value at FPR2; cited from earlier work
[11] = tested on: FPR2; conditions: read-out: FPR2 desensitization IC50; cited from earlier work
[12] = molecular target: T2, human FPR1; experiment: Desensitization: inhibition of fMLF-induced Ca2+ mobilization in FPR1-HL60 cells; assay type: cell-based
Method in brief: as §2

Structure (SMILES) | Ca+2 mobilization FPR2-HL60 efficacy [1] | reduction in cellular ROS level (dose dependence) [2] | reduction in ROS production [2] | Ca+2 mobilization FPR2-HL60 max. inhibition [3] | Ca+2 mobilization FPR1-HL60 efficacy [4] | direct ROS scavenging activity [5] | EC50 [6] | other results
COc1ccc(NC(=O)N[C@H](Cc2ccc(O)cc2)C(=O)NCC2(c3ccccc3)CC2)cc1 [(R)-25, (R)-3-(4-Hydroxyphenyl)-2-[3-(4-methoxyphenyl)ureido]-N-[(1-phenylcyclopropyl)methyl]propanamide] | 90% | dose-dependent reduction in cellular ROS level | statistically significant reduction in ROS production | 75% | 55% | none of the tested compounds demonstrated ROS scavenging activity | > 100000 nM | 
CCCCOc1ccc(C(=O)NN2C(=O)c3ccccc3NC2c2ccc(O)cc2)cc1 (stereo not drawn) [Compound 6, Quin C7] |  |  |  |  |  |  |  | inhibition of chemotaxis induced by WKYMVm [7]: inhibited; arachidonic acid-induced ear edema [8]: inhibited arachidonic acid-induced ear edema; inhibition of Ca2+ flux induced by WKYMVm ([9]; FPR2 agonist WKYMVm): inhibited; activation of Ca2+ flux ([9]; FPR2 transfected cells): did not activate Ca^2+ flux; Ki [10]: 6700 nM
N#Cc1ccc(C[C@@H](NC(=O)Nc2ccc(O)cc2)C(=O)NCC2(c3ccccc3)CC2)cc1 [(R)-24, (R)-3-(4-Cyanophenyl)-2-[3-(4-hydroxyphenyl)ureido]-N-[(1-phenylcyclopropyl)methyl]propanamide] |  |  |  |  |  |  | > 100000 nM | 
CCCCOc1ccc(C(=O)NN2C(=O)c3ccccc3NC2c2ccc(OC)cc2)cc1 (stereo not drawn) [Quin C1, reference compound] |  |  | statistically significant reduction in ROS production |  |  |  |  | IC50 [11]: 40 nM
O=C(Nc1ccc(Br)cc1)N[C@H](Cc1ccc(O)cc1)C(=O)NC1CCCCNC1=O (stereo partly drawn) [(2R)-46, (2R)-2-[3-(4-Bromophenyl)ureido]-3-(4-hydroxyphenyl)-N-(2-oxoazepan-3-yl)propanamide] | 140% | dose-dependent reduction in cellular ROS level | statistically significant reduction in ROS production | 100% | 110% | none of the tested compounds demonstrated ROS scavenging activity | > 100000 nM | FPR1 desensitization / inhibition of fMLF-induced Ca2+ mobilization, in words ([12]; FPR1-HL60 cells, fMLF): able to induce FPR1 desensitization; Ca+2 mobilization FPR1-HL60 max. inhibition ([12]; desensitization, pretreatment, then fMLF 5 nM): 85%; EC50 [1]: 350 ± 120 nM; FPR2 desensitization / block of agonist-induced Ca2+ mobilization, in words ([3]; FPR2-HL60 cells, WKYMVM): able to induce desensitization; EC50 [4]: 820 ± 370 nM
